hERG rescue = hERG (human) protection from proarrhythmic block; 310,000 compounds, 0.51% hits; activation (rescue from dofetilide block), less the hit threshold, % at 10 µM; CHO-hERG, FluxOR thallium flux, dofetilide IC70 present; AID 1511;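 active = activation above the mean of controls blocked by dofetilide plus 5 SD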;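 also: thallium influx through hERG after potassium depolarization seen as dye fluorescence rise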
KCNK9 block = blocks the human KCNK9 two-pore domain potassium channel. 310,000 compounds, 1.2% hits. AID 488922. B-score at 10 µM. HEK293 KCNK9, FluxOR thallium flux fluorescence; stronger effect = lower value. Q9NPC2;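 active = ratio B-score over 3 SD below the library mean, with starting fluorescence within 5 SD of its mean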;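 also: negative B-score means less thallium flux so channel inhibition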
KCNK3 block = human KCNK3 channel inhibition, primary screen; CHO-KCNK3 thallium flux, FluxOR fluorescence; stronger effect = lower value; B-score at 10 µM; 340,000 compounds, 0.84% hits;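 active = B-score under library mean minus 4 SD, starting fluorescence ratio at most library mean plus 5 SD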;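 also: more negative B-score means stronger inhibition of thallium flux through KCNK3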
Target sequence (O14649 whole entry, looked up): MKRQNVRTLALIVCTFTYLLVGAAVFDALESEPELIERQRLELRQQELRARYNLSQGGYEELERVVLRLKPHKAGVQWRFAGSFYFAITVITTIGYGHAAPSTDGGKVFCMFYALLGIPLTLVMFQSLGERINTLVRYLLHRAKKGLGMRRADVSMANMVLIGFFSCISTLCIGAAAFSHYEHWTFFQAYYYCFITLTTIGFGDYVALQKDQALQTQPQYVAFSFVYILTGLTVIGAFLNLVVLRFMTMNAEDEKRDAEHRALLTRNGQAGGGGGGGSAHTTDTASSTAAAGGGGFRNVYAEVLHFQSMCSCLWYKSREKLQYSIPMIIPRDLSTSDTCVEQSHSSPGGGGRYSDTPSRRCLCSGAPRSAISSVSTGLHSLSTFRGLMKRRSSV
Kir21 block = Kir2.1 (mouse) channel inhibition; HEK293-Kir2.1, FluxOR thallium flux fluorescence; stronger effect = lower value; B-score at 10 µM; 310,000 compounds, 0.85% hits; AID 1672;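 active = fluorescence ratio B-score at or below minus 3 SD of library scores, with starting-brightness B-score within 2 SD, cut at about -4.2 in these data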;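 also: channel flux triggered by added potassium and thallium sulfate stimulus; B-score of peak minus minimum fluorescence over baseline after thallium stimulus; more negative B-score means stronger Kir2.1 block with less thallium influx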
KCNQ1 inh = blocks the human KCNQ1 potassium channel; P51787; 310,000 compounds, 1.3% hits; B-score at 10 µM; CHO-K1 KCNQ1, FluxOR thallium flux fluorescence; stronger effect = higher value;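 active = compounds whose thallium flux B-score, printed positive for inhibition, exceeds three library SD while starting fluorescence stays within three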;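 also: channel opened by potassium depolarization with thallium stimulus after 20 min compound exposure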
KCNQ1 act = potentiators or activators of human KCNQ1 potassium channel; CHO-K1 KCNQ1, thallium flux FluxOR fluorescence; stronger effect = higher value; B-score at 10 µM; P51787; 310,000 compounds, 0.35% hits;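 active = fluorescence ratio B-score, a plate-corrected score, at least three library SD, with initial intensity B-score within 5 SD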
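System: CHO-K1 cells stably expressing KCNQ1 / Medium: assay buffer for compound exposure, DMSO matched across wells / Reagent: thallium- and potassium-containing depolarizing buffer / Compound: one concentration, matched DMSO / Incubation: 20 min compound pretreatment at room temperature / Measured by: kinetic FluxOR fluorescence, 10 s baseline plus 110 s post-stimulus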
KCNQ1 block val = confirmation of human KCNQ1 potassium channel inhibitors; shares compounds with KCNQ1 inh; KCNQ1 cell line, FluxOR thallium flux fluorescence; inhibition, % at 10 µM; 1,600 compounds, 93% hits; AID 588353;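 active = primary screen active, with duplicate mean exceeding buffer control mean plus 3 SD of buffer wells, cut at about 28% in these data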;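 also: 0% = buffer control ratio and 100% = XE991 inhibitor control ratio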
CHO Tl flux = activity in parental CHO cells lacking KCNQ1; fluorescence ratio (Tl flux) at 10 µM; AID 588366; 1,600 compounds, 21% hits; parental CHO-K1, FluxOR thallium flux fluorescence ratio; stronger effect = lower value; zero means no signal rise above baseline; shares compounds with KCNQ1 inh;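 active = mean of duplicate thallium-flux fluorescence ratios in parental host cells more than 5 SD below the buffer control mean, cut at about 0.38 in these data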;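 also: ratio is peak minus minimum fluorescence divided by baseline fluorescence; actives read low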
KCNQ1 APC inh = human KCNQ1 inhibition validated by electrophysiology; shares compounds with KCNQ1 inh; KCNQ1-CHO cells, automated patch clamp current; calls only at 10 µM; 490 compounds, 20% hits; AID 624120;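 active = KCNQ1 current drop exceeding 3 SD of negative control wells, seen in both duplicate runs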;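 also: steady state current during a 2 s step from -80 to +40 mV; negative values mean current inhibition and positive values mean potentiation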
KCNQ2 spec = KCNQ1 inhibitor that also blocks rat KCNQ2 channel | 1,600 compounds, 71% hits | shares compounds with KCNQ1 inh | KCNQ2 cells, FluxOR thallium flux fluorescence | inhibition, % at 10 µM;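 active = mean percent inhibition of the KCNQ2 thallium signal more than 5 SD above the buffer-only control wells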;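 also: KCNQ2 expressed in CHO cells; 0% = buffer control wells and 100% = XE-991 inhibitor control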
KCNQ1-KCNE1 inh = selectivity of KCNQ1 inhibitors: inhibition of human KCNQ1/KCNE1 channel | shares compounds with KCNQ1 inh | KCNQ1/KCNE1 cells, FluxOR thallium flux fluorescence | inhibition, % at 10 µM | 1,600 compounds, 77% hits | AID 652147;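 active = mean percent inhibition of duplicate wells above the buffer-only control mean plus 3 SD of those controls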;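 also: 0% = buffer only wells and 100% = XE-991 inhibitor control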
Active calls of the source: *. The list is not random: actives were taken first. Their share in the collection is about 3.7%.

What do the screens show for `COc1ccc(C(=O)CC(=O)C(=O)Nc2ccc(OC)c(Cl)c2)cc1`?
hERG rescue: -24; KCNK9 block: -6.7*; KCNK3 block: inactive; Kir21 block: -2.2; KCNQ1 inh: 15*; KCNQ1 act: inactive; KCNQ1 block val: 0; CHO Tl flux: 0.61; KCNQ2 spec: inactive; KCNQ1-KCNE1 inh: inactive

What do the screens show for `CC1(CO)COC2(OC1)C(=O)Nc1ccccc12` (centres undefined)?
KCNK3 block: inactive

Results for CCCc1cc(C(=O)N2CCN(C(c3ccccc3)c3ccccc3)CC2)no1 ?
hERG rescue: -11; KCNK9 block: inactive; KCNK3 block: inactive; Kir21 block: -0.68; KCNQ1 inh: 10*; KCNQ1 act: inactive; KCNQ1 block val: 126*; CHO Tl flux: 0.4; KCNQ1 APC inh: inactive; KCNQ2 spec: 106%*; KCNQ1-KCNE1 inh: 162%*

How did Cc1ccc(C(=O)NC(=S)NNC(=O)c2ccccc2O)cc1 do in these assays?
hERG rescue: -12; KCNK9 block: inactive; KCNK3 block: inactive; Kir21 block: -0.33; KCNQ1 inh: inactive; KCNQ1 act: inactive

What do the screens show for `O=C(CCNC(=O)c1ccco1)Nc1ccc(OC(F)F)cc1`?
hERG rescue: -4; KCNK9 block: inactive; KCNK3 block: inactive; Kir21 block: 1.6; KCNQ1 inh: inactive; KCNQ1 act: inactive

How did CC(C)OCCCNC(=O)c1ccc(NC(=O)C2CCCO2)cc1 (centres undefined) do in these assays?
hERG rescue: -12; KCNK9 block: inactive; KCNK3 block: inactive; Kir21 block: 0.04; KCNQ1 inh: inactive; KCNQ1 act: inactive

What do the screens show for `S=C(NCc1ccco1)Nc1ccc(Cl)c(Cl)c1`?
hERG rescue: -18; KCNK9 block: inactive; KCNK3 block: inactive; Kir21 block: 0.49; KCNQ1 inh: 8*; KCNQ1 act: inactive; KCNQ1 block val: 42*; CHO Tl flux: 0.57; KCNQ2 spec: inactive; KCNQ1-KCNE1 inh: 52%*

Results for FC(F)(F)c1cccc(NC(=S)NCC2COc3ccccc3O2)c1 (centres undefined) ?
hERG rescue: -22; KCNK9 block: inactive; KCNK3 block: inactive; Kir21 block: -0.59; KCNQ1 inh: 7*; KCNQ1 act: inactive; KCNQ1 block val: 58*; CHO Tl flux: 0.49; KCNQ2 spec: 65%*; KCNQ1-KCNE1 inh: 44%*

What do the screens show for `CCN(CC)S(=O)(=O)c1cc(C)ccc1NC(=S)Nc1cccnc1`?
hERG rescue: -13; KCNK9 block: inactive; KCNK3 block: inactive; Kir21 block: -0.04; KCNQ1 inh: 10*; KCNQ1 act: inactive; KCNQ1 block val: 68*; CHO Tl flux: 0.49; KCNQ2 spec: 61%*; KCNQ1-KCNE1 inh: 48%*

How did S=c1[nH]c(-c2ccccc2)cn1/N=C/c1ccccc1Br do in these assays?
hERG rescue: 3; KCNK9 block: inactive; KCNK3 block: inactive; Kir21 block: -0.54; KCNQ1 inh: inactive; KCNQ1 act: inactive
